Data on ten compounds can be found in ChEMBL document CHEMBL4385624, “l-Type amino acid transporter 1 activity of 1,2,3-triazolyl analogs of l-histidine and l-tryptophan” (Bioorg Med Chem Lett, 2019).

Holding throughout (format): cell-based
Experiment [1] concerns the target T1, Large neutral amino acids transporter small subunit 1 (Homo sapiens, UniProt Q01650). As to the kind of experiment: Cis-inhibition of human LAT1 expressed in TREx HEK293 cells assessed as inhibition of [3H]-gabapentin uptake preincubated for 3 mins at 37 degC followed by washing with choline buffer and measured after 3 hrs by scintillation counting analysis. A digest of the protocol:
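Inducible hLAT1 HEK cells in 24-well poly-D plates, pH 7.4. Cells were exposed to [³H]-gabapentin (6 nM) plus test compound at 0.1–500 μM. […] Run at least in triplicate.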

The target of experiment [2] is T1, Large neutral amino acids transporter small subunit 1. As to the kind of experiment: Trans-stimulation of human LAT1 expressed in TREx HEK293 cells assessed as induction of [3H]-gabapentin efflux at 200 uM after 3 mins by scintillation counting analysis relative to L-phenylalanine. A digest of the protocol: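 [³H]-gabapentin-preloaded HEK-hLAT1 cells (inducible) were treated with compound at 200 μM. Efflux rate was taken at 3 min and expressed as % of the rate induced by L-phenylalanine, averaged over seven experiments. At least triplicate, 24-well poly-D plates.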

For experiment [3] the target is unchanged. As to the kind of experiment: Cis-inhibition of human LAT1 expressed in TREx HEK293 cells at 200 uM assessed as inhibition of [3H]-gabapentin uptake preincubated for 3 mins at 37 degC followed by washing with choline buffer and measured after 3 hrs by scintillation counting analysis relative to BCH.
Experiment [4] has the same target. As to the kind of experiment: Trans-stimulation of human LAT1 expressed in TREx HEK293 cells assessed as induction of [3H]-gabapentin efflux at 200 uM after 3 mins by scintillation counting analysis. A digest of the protocol:
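HEK cells with inducible hLAT1 were preloaded with [³H]-gabapentin, then exposed to test compound at 200 μM. Efflux rate (fmol/min) was calculated 3 min after compound addition. Data from at least triplicate wells in 24-well poly-D plates.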

T1 sequence (Q01650 whole entry): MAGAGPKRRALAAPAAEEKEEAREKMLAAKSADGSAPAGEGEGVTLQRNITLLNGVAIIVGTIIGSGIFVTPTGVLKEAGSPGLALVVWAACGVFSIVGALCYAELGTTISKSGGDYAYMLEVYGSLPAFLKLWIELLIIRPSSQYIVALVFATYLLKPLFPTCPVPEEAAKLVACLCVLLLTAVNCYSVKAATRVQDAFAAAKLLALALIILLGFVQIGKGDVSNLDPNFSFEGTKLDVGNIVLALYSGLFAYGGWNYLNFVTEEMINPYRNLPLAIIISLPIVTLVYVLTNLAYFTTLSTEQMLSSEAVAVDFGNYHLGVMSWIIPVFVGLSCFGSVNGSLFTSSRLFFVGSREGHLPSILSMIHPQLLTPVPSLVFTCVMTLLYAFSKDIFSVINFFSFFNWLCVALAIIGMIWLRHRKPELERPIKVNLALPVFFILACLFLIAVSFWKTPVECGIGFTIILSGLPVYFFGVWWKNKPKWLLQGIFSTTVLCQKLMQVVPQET

As to `N[C@@H](Cn1ccnn1)C(=O)O`, the concentration for half-maximal inhibition (IC50) (as a rule, the concentration at which inhibition is half-maximal) in experiment [1] was found to be 160 µM. Moreover, the Activity in experiment [2] is 82%. The inhibition (in general, the relative decrease from the control value, in per cent) in experiment [3] was 58%.
On to `N[C@@H](Cc1ccccc1)C(=O)O`, for which the Activity in experiment [4] came out at 2.7 fmol/min.
On to `Cc1cn(C[C@H](N)C(=O)O)nn1`, for which the IC50 in experiment [1] amounted to 440 µM. The Activity in experiment [2] was 70%. In experiment [3], the inhibition worked out at 38%.
As for `N[C@@H](Cc1c[nH]cn1)C(=O)O` [HISTIDINE], the IC50 in experiment [1] stood at 110 µM.
Turning to `N[C@@H](Cn1cc(CO)nn1)C(=O)O`, in experiment [1], the IC50 is more than 1000 µM. Besides, the Activity in experiment [2] amounted to 57%. Also, in experiment [3], the inhibition was 14%.
For `Cn1cc(C[C@H](N)C(=O)O)nn1`, in that order: more than 1000 µM, 63% and 20%.
As to `N[C@@H](Cc1cn(Cc2ccccc2)nn1)C(=O)O`, the Activity in experiment [2] worked out at 43%.
In the case of `N[C@@H](Cn1cc(Cc2ccccc2)nn1)C(=O)O`, the Activity in experiment [2] was 49%. Further, the inhibition in experiment [3] was -6%.
For the compound `N[C@@H](Cn1nnc2ccccc21)C(=O)O`, the half-maximal inhibitory concentration (IC50) in experiment [1] came to 340 µM. The Activity in experiment [2] is 100%. For the same compound, the inhibition in experiment [3] amounted to 59%.
Taken in the same sequence, the figures for `N[C@@H](Cn1cc(-c2ccccc2)nn1)C(=O)O` were more than 1000 µM, 37% and 13%.
